From ChEMBL document CHEMBL1141338, “Cytotoxic sesquiterpene lactones from Pseudoelephantopus spicatus” (J Nat Prod, 2007)
Converted amounts (≈) assume the structure as drawn.

Experiments:
[1] = Cytotoxicity against human Hep3B cells; assay type: functional, cell-based, Hep 3B2
Outline: (§1)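 Human Hep3B hepatocellular carcinoma and MCF-7 breast carcinoma lines; cytotoxicity reported as IC50 in µg/mL; doxorubicin included as positive control.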

HepG2 = assay: Cytotoxicity against human HepG2 cells; assay type: functional, cell-based
Outline: (§2)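 Panel lines are HepG2 hepatocellular carcinoma, MDA-MB-231 breast carcinoma and A-549 lung carcinoma (human); cytotoxicity evaluated alongside Hep3B and MCF-7 in the same screen.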

MCF7 = assay: Cytotoxicity against human MCF7 cells; assay type: functional, cell-based; outline: as §1
MDA-MB-231 = assay: Cytotoxicity against human MDA-MB-231 cell; assay type: functional, cell-based; outline: as §2
A549 = assay: Cytotoxicity against human A549 cells; assay type: functional, cell-based; outline: as §2

SMILES | IC50 [1] [µg/mL] | IC50 (HepG2) [µg/mL] | IC50 (MCF7) [µg/mL] | IC50 (MDA-MB-231) [µg/mL] | IC50 (A549) [µg/mL]
COc1cccc2c1C(=O)c1c(O)c3c(c(O)c1C2=O)C[C@@](O)(C(=O)CO)C[C@@H]3O[C@H]1C[C@H](N)[C@H](O)[C@H](C)O1 [DOXORUBICIN] | 0.06 (≈ 0.11 µM) |  |  |  | 
COCC1=C2[C@@H](O)C[C@@]3(C)O[C@]2(C[C@](C)(O)CCC3=O)OC1=O [SPICATOLIDE F] | 3.2 (≈ 9.81 µM) | > 5 | 2.4 (≈ 7.35 µM) | > 5 | > 5
C/C=C(\C)C(=O)O[C@H]1C[C@](C)(O)[C@]2(O)CC[C@](C)(/C=C3/OC(=O)C(COC)=C31)O2 [SPICATOLIDE E] |  | > 5 |  | > 5 | > 5
COCC1=C2[C@@H](OC(C)=O)C[C@@](C)(OC(C)=O)[C@@]3(O)CC[C@@](C)(O)[C@H](OC(C)=O)[C@@]23OC1=O |  | > 5 |  | > 5 | > 5
COCC1=C2/C(=C\[C@@]3(C)CC[C@](O)(O3)[C@@](C)(O)C[C@@H]2OC(C)=O)OC1=O |  | > 5 |  | > 5 | > 5
C=C1CC[C@@H]2[C@H](OC(=O)[C@H]2C)[C@H]2[C@H](C)OC(=O)C[C@@H]12 [SPICATOLIDE H] |  | > 5 |  | > 5 | > 5
COCC1=C2/C(=C\[C@@]3(C)CC[C@](O)(O3)[C@@](C)(O)C[C@@H]2O)OC1=O [SPICATOLIDES D] | 4.8 (≈ 14.7 µM) | > 5 | 5.1 (≈ 15.6 µM) | > 5 | > 5
COCC1=C2[C@@H](OC(C)=O)C[C@@]3(C)O[C@@]2(OC1=O)[C@H](O)[C@@]1(C)CC[C@]3(O)O1 [SPICATOLIDE G] | 6.1 (≈ 15.9 µM) | > 5 | 4.8 (≈ 12.5 µM) | > 5 | > 5
CC(=O)OCC1=C2/C(=C\[C@@]3(C)CC[C@](O)(O3)[C@@](C)(O)C[C@@H]2O)OC1=O [PITOCARPHIN D] |  | > 5 |  | > 5 | > 5
CC(=O)OCC1=C2[C@@H](OC(C)=O)C[C@@]3(C)O[C@]2(C[C@](C)(O)CCC3=O)OC1=O [SPICATOLIDE A] |  | > 5 |  | > 5 | > 5
